Compound activity as filed in PubChem.
Hits are enriched below; roughly 1.9% of the tested compounds scored in any of these assays.
M5 antag – antagonists of human muscarinic M5 receptor (CHRM5); P08912; CHO-hM5 cells, Fluo-8 calcium fluorescence, ACh EC80; inhibition, % at 3 µM; actives 0.59% (n = 360,000); AID 624040;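 active = inhibition above a per-plate cutoff, the mean of that plate's test compounds plus 3 SD, cut at about 27% in these data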;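 note: 0% = acetylcholine EC80 with DMSO and 100% = DMSO without agonist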
Target sequence (P08912 whole entry, looked up): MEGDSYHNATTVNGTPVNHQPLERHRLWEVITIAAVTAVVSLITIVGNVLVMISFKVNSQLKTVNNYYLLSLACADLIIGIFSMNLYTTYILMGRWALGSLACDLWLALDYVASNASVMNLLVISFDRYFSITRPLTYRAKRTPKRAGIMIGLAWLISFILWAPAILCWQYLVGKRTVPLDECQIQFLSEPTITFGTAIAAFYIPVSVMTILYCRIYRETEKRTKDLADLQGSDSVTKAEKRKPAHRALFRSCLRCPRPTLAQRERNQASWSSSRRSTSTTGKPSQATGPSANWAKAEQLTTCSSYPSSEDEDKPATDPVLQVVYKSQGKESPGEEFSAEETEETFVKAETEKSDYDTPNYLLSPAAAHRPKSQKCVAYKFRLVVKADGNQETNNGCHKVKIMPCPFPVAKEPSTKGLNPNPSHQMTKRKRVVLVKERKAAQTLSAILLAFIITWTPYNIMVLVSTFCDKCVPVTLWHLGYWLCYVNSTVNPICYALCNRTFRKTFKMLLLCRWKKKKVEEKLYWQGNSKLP
CHRM4 agonist – agonists of human muscarinic M4 receptor (CHRM4). P08173. CHO-K1 hM4/Gqi5, Fluo-8 calcium fluorescence; vehicle 0%, full acetylcholine response 100%. activation, % at 3 µM. actives 0.14% (n = 360,000). AID 624127;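 active = activation above the run mean over all test wells plus 3 SD, cut at about 32% in these data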;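 note: peak over basal fluorescence ratio per well then scaled between controls; 0% = DMSO wells and 100% = acetylcholine at EC100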
CHRM5 agonist – agonists of human muscarinic M5 receptor (CHRM5) | CHO-K1 hM5 cells, Fluo-8 calcium fluorescence; 0% DMSO wells, 100% maximal acetylcholine response | activation, % at 3 µM | actives 0.19% (n = 360,000) | P08912 | AID 624037;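 active = activation above the run's mean over test compounds plus 3 SD, cut at about 23% in these data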;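 note: signal is peak over basal fluorescence ratio across the kinetic read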
CHRM4 antagonist – CHRM4 antagonism in calcium assay; P08173; AID 624125; CHO-hM4 cells, ACh EC80, Fluo-8 calcium fluorescence; actives 0.73% (n = 360,000); inhibition, % at 3 µM;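 active = inhibition above its plate's cutoff, the mean inhibition of sample wells plus 3 SD, cut at about 27% in these data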;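 note: 0% = acetylcholine EC80 with DMSO and 100% = DMSO without agonist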
CHRM4 PAM – potentiates acetylcholine response at human M4 receptor | AID 624126 | activation, % at 3 µM | actives 0.4% (n = 360,000) | CHO-K1 hM4/Gqi5, Fluo-8 calcium fluorescence, ACh EC20; 0% = ACh EC20, 100% = maximal ACh | P08173;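 active = activation above its plate's cutoff, the mean activation of sample wells plus 3 SD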
M5 PAM – CHRM5 positive allosteric modulation. AID 624038. actives 0.3% (n = 360,000). CHO-K1 hM5, Fluo-8 calcium, ACh EC20 PAM; 0% = ACh EC20, 100% = ACh EC100. activation, % at 3 µM. P08912;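 active = activation above the run cutoff, the mean activation of all test compounds plus 3 SD, cut at about 18% in these data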
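Measured by: Fluo-8 calcium fluorescence; material: human M5 receptor in CHO-K1 cells; schedule: Post-acetylcholine fluorescence recording 140 s; benchmarks: low control EC20 acetylcholine (0%), high control EC100 acetylcholine (100%); read-out: Max/basal fluorescence ratio as % of EC20–EC100 ACh window; compound: single dose, 3 µM nominal final test concentration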
The depositor's hits bear a star.

SMILES	M5 antag	CHRM4 agonist	CHRM5 agonist	CHRM4 antagonist	CHRM4 PAM	M5 PAM
Cc1ccc(NS(=O)(=O)c2c(C)[nH]c(C)c2C(=O)N2CCCC2)cc1Cl	8	4	7	-2	9	32*
CC(=O)N1CCN(c2ccc(NC(=O)c3ccc(C)c([N+](=O)[O-])c3)cc2)CC1	-15	6	8	0	-10	18*
Cn1c(N)c(-c2ccccc2)c2ccc([N+](=O)[O-])cc2c1=O	16	56*	23	17	-20	-9
COc1ccc(-c2cc(C(=O)N3CCN(c4ncccn4)CC3)c3ccccc3n2)c(OC)c1	20	11	4	16	-11	-17
COc1ccccc1CCn1cc(C#N)c(=O)[nH]c1=O	6	-2	-3	100*	-16	0
Cc1nc2scc(-c3ccc(C(C)(C)C)cc3)c2c(=O)n1N	33*	15	4	9	-15	-19
Cc1cc(C)c2c(N)c(C(=O)c3ccccc3)sc2n1	-10	26	-3	33*	56*	5
c1ccc2sc(-c3ccncc3)nc2c1	28*	1	-3	-2	0	32*
CCc1cccc(NC(=O)c2ccc3c(=O)n4c(nc3c2)CCCCC4)c1	11	10	-8	-1	-18	-11
CCOC(=O)N1CCN(C(=O)CNS(=O)(=O)c2c(C)cc(C)cc2C)CC1	-9	0	0	-21	-3	5
COc1ccc2c(c1)OC[C@H]1[C@H]2N2C(=O)c3cc(OC)ccc3NC(=O)[C@@]2(C)[C@H]1c1ccccc1	4	0	0	26*	-6	-10
O=P(OC1CCCCC1)(OC1CCCCC1)C(Nc1ccccc1)c1cccnc1 (stereo unspecified)	31*	19	0	12	-9	-19
COc1ccc(S(=O)(=O)n2nc(OC(=O)c3ccco3)cc2N)cc1	3	1	-8	-1	18*	16
Cc1cc(C)c(NC(=S)NC(NC(=O)c2ccccc2)C(Cl)(Cl)Cl)c(C)c1 (stereo unspecified)	27*	7	5	7	-1	16
Cc1nn2c(nc1=O)SCC(c1ccccc1)=N2	-19	1	-1	-17	3	28*
N#C/C(=N\Nc1ccccc1)C(N)=S	-2	11	7	-14	-5	-2
O=C(NC(C(=O)N/N=C/c1cc([N+](=O)[O-])ccc1O)c1n[nH]c(=O)c2ccccc12)c1ccccc1 (stereo unspecified)	12	0	-1	10	-6	1
Cc1ccc(C(=O)NCCC(=O)NCc2cc(=O)n(C)c(=O)n2C)cc1	-3	1	-2	4	2	2
COc1ccc(CCN(C)S(=O)(=O)c2cn(C)c(=O)n(C)c2=O)cc1OC	4	1	-3	4	4	-3
COC(=O)c1sc(NC(C)=O)c(C(=O)OC)c1C	-5	3	-8	-7	21*	-2
CC(=O)n1cc([C@H]2C=C(C(N)=O)O[C@@H](OCc3ccc(CO)cc3)C2)c2ccccc21	13	34*	29*	16	-7	-28
CCN(CC)CCn1c(=S)[nH]c2cc3c(cc2c1=O)OCO3	-3	0	1	-8	7	-4
O=C1CSC(c2ccccn2)N1c1ccc(Br)cc1 (stereo unspecified)	7	0	-13	61*	-22	3
COc1ccc(NC(=O)c2cccc(N3C(=O)C4CCC(C)CC4C3=O)c2)c(OC)c1 (stereo unspecified)	23	11	-1	9	-11	-6
NC(=O)c1c(NC(=O)Cn2cnc([N+](=O)[O-])n2)sc2c1CCCC2	15	4	-1	28*	3	-4
SMILES	M5 antag	CHRM4 agonist	CHRM5 agonist	CHRM4 antagonist	CHRM4 PAM	M5 PAM
COCCCN(C(=O)c1ccccc1)c1nc(-c2ccc(OC)cc2)cs1	-2	0	-6	10	-4	-2
COC(=O)c1ccc(N)cc1O	-5	1	-4	2	14	22*
C[C@H](CO)N1C[C@H](C)[C@@H](CN(C)S(=O)(=O)c2cccs2)Oc2ccc(NC(=O)CCC(F)(F)F)cc2C1=O	3	-1	-7	29*	-6	-1
CCN(CC)S(=O)(=O)c1ccc(C)c(NC(=O)CNc2cccc(S(=O)(=O)N3CCCC3)c2)c1	1	1	0	-15	6	0
COc1ccccc1NC(=O)Nc1nc(C(N)Cc2ccccc2)cs1 (stereo unspecified)	11	14	2	5	2	-3
CCn1cc(-c2cc(C(=O)O)c3ccccc3n2)cn1	0	0	0	3	10	0
COc1ccc(-n2c(CSc3nc(C)cc(C)n3)nnc2SCC(=O)Nc2nccs2)cc1	5	0	1	-3	0	-9
COc1cccc(NC(=O)Nc2cc(Cl)ccc2C)c1	32*	10	0	-4	-4	-7
CS(=O)(=O)c1ccc(NS(=O)(=O)c2ccc(Cl)c(C(=O)NCc3ccco3)c2)cc1	-1	0	1	-39	24*	-3
O=C1C=CC(=O)N1c1ccccc1N1C(=O)C=CC1=O	0	3	5	-1	4	-2
CC(C)C(O)(C#CCN1CCCCC1)c1ccccc1 (stereo unspecified)	98*	1	-6	98*	-35	-15
CN1CCN(C(=O)CCN2C(=O)c3ccccc3C2=O)CC1	6	0	3	2	4	2
O=C(C=Cc1ccccn1)c1ccccc1O	7	2	6	1	1	10
COc1ccc(N2CCN(C(=O)C(=O)c3cc(OC)c(OC)c(OC)c3)CC2)cc1	13	5	1	-14	1	-7
O=c1c2ccccc2[nH]c(=S)n1CCN1CCN(Cc2ccccc2)CC1	6	2	-7	5	-12	0
Nc1nc(-c2ccccn2)nc(N)c1Cc1c(F)cccc1Cl	-3	1	5	-4	10	19*
COc1ccc(NS(=O)(=O)c2cccc(C(=O)NCc3ccccc3CN3CCOCC3)c2)cc1	-6	16	0	-23	-7	-9
CC(CC(=O)Nc1nnc(CC(C)(C)C)s1)c1ccccc1 (stereo unspecified)	-8	1	4	-10	2	22*
CCN(CC)c1ccc(S(=O)(=O)N2CCOCC2)cc1NC(=O)CSc1n[nH]c(N)n1	-2	0	-1	5	19	14
O=C(Nc1nc(-c2ccccc2)cs1)c1ccc(N2CCOCC2)c([N+](=O)[O-])c1	30*	22	11	44*	-35	-18
